Measured values taken from PMC9179932 (Nature chemical biology, 2022).
Where two headings read alike, the source gives them in different places. One block for each compound: values may come before it. Peptide text beside a SMILES is read from it.

Tests used:
THP-1 cells = test: THP-1 LDH release and GSDMD cleavage immunoblot; assay type: cell-based, human; details: for PI uptake, GSDMD cleavage and LDH release in knockout cells: CASP1−/− and CARD8−/− THP-1; for additional pyroptosis in DPP8/9−/− THP-1 cells: LDH release, GSDMD cleavage, CTG and CTF; for LDH release and GSDMD cleavage: WT THP-1, XP-OMes 1 mM, VbP 2 μM, 24 h
RAW264.7 cells = test: Pyroptosis in RAW264.7 macrophages; assay type: cell-based, mouse; details: 24 h; for pyroptosis at fivefold higher concentration: 5 mM, CTF and CTG
MV4;11 cells [1] = test: MV4; assay type: cell-based, human; details: for PI uptake, GSDMD cleavage and LDH release in knockout cells: CASP1−/− and CARD8−/− MV4;11; for LDH release and GSDMD cleavage in PEPD−/− vs control cells: PEPD−/− MV4;11, 1 mM; for LDH release and GSDMD cleavage in PEPD−/− vs control cells / effect on CQ31-induced cell death / effect on VP-OMe- and IP-OMe-induced LDH release and GSDMD cleavage: 6 h; for LDH release and GSDMD cleavage / effect on CQ31-induced cell death: WT MV4;11; for LDH release and GSDMD cleavage: XP-OMes 1 mM, VbP 2 μM, 14 h; for effect on CQ31-induced cell death: CQ31 10 μM; for effect on CQ31-induced cell death / effect on VP-OMe- and IP-OMe-induced LDH release and GSDMD cleavage: bortezomib 1 μM, VX-765 50 μM; for effect on VP-OMe- and IP-OMe-induced LDH release and GSDMD cleavage: pretreatment
Procedure, shortened: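 MV4;11 cells (WT or knockouts) are plated at 5×10^5 per well. Treatments: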

resting primary T cells = test: Pyroptosis in resting primary T cells; assay type: cell-based, human; details: for GSDMD cleavage in resting T cells: 1 mM, 18 h
Procedure, shortened: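 Primary resting human CD3+ T cells (>90% purity) are thawed in RPMI/10% FBS and cultured with IL-2 30 U ml−1. Cells are treated with 1 mM for 18 h or 10 μM for 24 h. Analysis is by immunoblot for pyroptotic and apoptotic markers, with CTG viability after 24 h. Results are representative of two independent experiments.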

recombinant DPP9 = recombinant DPP9 (Homo sapiens, UniProt Q86TI2); test: AP-AMC-based DPP9 substrate assay; assay type: biochemical; details: for effect of esterification on DPP9 inhibition: methyl ester vs free dipeptide
Sequence of recombinant DPP9 (Q86TI2 whole entry, species assumed): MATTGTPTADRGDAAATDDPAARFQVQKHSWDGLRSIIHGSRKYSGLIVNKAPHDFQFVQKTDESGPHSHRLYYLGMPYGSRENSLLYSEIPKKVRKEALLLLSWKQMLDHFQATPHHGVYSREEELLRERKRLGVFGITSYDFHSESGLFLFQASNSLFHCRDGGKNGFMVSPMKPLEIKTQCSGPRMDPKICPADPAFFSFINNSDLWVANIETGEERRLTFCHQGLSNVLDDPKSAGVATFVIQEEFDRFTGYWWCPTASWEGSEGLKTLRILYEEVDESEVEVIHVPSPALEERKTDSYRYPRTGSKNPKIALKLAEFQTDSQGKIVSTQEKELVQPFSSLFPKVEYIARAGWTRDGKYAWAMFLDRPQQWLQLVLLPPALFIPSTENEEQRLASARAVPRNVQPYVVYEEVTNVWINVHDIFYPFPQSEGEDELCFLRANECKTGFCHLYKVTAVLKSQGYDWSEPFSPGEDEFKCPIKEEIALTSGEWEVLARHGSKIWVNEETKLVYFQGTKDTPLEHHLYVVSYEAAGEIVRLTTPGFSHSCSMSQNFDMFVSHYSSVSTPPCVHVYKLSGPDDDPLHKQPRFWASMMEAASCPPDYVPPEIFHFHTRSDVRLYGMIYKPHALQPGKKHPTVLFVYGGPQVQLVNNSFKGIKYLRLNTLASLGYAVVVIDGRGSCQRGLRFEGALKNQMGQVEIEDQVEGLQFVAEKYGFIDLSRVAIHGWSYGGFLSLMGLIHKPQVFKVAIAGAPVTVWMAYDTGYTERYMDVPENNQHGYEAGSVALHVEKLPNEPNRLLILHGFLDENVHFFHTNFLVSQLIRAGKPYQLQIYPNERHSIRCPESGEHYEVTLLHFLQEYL
Procedure, shortened: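 Recombinant DPP9 (1 nM) is dispensed into 384-well plates and test compound is added by pintool over a concentration series. Reaction starts with 25 μM AP-AMC. Cleavage is read as rising fluorescence (ex/em 380/460 nm) at 25 °C for 30 min.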

MV4;11 cells [2] = test: MV4; assay type: cell-based; details: 1 mM; for lytic cell death / cytotoxicity in MV4;11 cells: PI uptake, CTG, CTF; for pyroptosis in PEPD−/− knockout cells / activity in control cells: 14 h
N/TERT-1 keratinocytes = test: NLRP1 inflammasome activation in N/TERT-1 keratinocytes; assay type: cell-based, human; details: XP-OMes 1 mM, VbP 10 μM, CQ31 10 μM, 16 h
Procedure, shortened: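 N/TERT-1 immortalised keratinocytes seeded at 1×10^5 cells per well in 12-well plates, grown to 70% confluence, then treated with test compound for 16 h. Supernatants assayed for LDH activity with a commercial cytotoxicity kit; inflammasome readouts such as IL-18 processing assessed by immunoblotting.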

[3] = test system: VbP-sensitive cell lines, including THP-1 cells; test: Viability of VbP-sensitive AML cancer cell lines; assay type: cell-based, human; details: 24 h, CTG
Procedure, shortened: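 Cell lines grown in RPMI/10% FBS are seeded at 2,000 cells per well in 384-well plates (25 μl). Test compound is pinned in at multiple concentrations and incubated 24 h at 37 °C, 5% CO2. CellTiter-Glo is added, plates are shaken 2 min and held 10 min at 25 °C, and luminescence is read.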

NLRP1–DPP9 interaction = NLRP1–DPP9 interaction (Homo sapiens, UniProt Q86TI2); test: DPP9 displacement from FLAG-NLRP1 on anti-FLAG beads; assay type: binding; details: VbP 10 μM; VP dipeptide 0.5, 5 mM; CQ31, CQ04 10 μM
Sequence of NLRP1–DPP9 interaction (Q86TI2 whole entry): as the sequence (Q86TI2 whole entry, species assumed) above

human NLRP1 inflammasome = test: Reconstituted human NLRP1 inflammasome in HEK 293T cells; assay type: cell-based; details: XP-OMes 1 mM, VbP 10 μM, CQ31 10 μM, 24 h
Procedure, shortened: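 For ASC specks, HEK 293T cells (2.5×10^5 per well) are transfected with 10 ng FLAG-NLRP1, 5 ng V5-GFP-ASC and 985 ng RFP plasmid and allowed 24 h expression. They are treated 24 h, Hoechst-stained, and the % of cells with specks is scored by microscopy. For GSDMD cleavage, HEK 293T cells stably expressing CASP1/GSDMD get 0.02 μg NLRP1 and 0.01 μg ASC (2.0 μg total DNA), are treated 16–20 h later for 24 h, and are immunoblotted.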

J774.1 macrophages = test: Pyroptosis in J774.1 macrophages; assay type: cell-based, mouse; details: VbP 2 μM, 24 h
Procedure, shortened: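 J774.1 cells are grown in RPMI/10% FBS, plated at 5×10^5 per well and treated 24 h (VbP 2 μM). Supernatant LDH is measured relative to Triton X-100 lysis (n = 3). For the dose series, 2,000 cells per well in 384-well plates get compound by pintool. CTF fluorescence is read after 30 min, then CTG luminescence after 2 min shaking and 10 min at 25 °C (n = 6).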

Structure (SMILES): CC[C@H](C)[C@H](N)C(=O)N1CCC[C@H]1C(=O)OC [IP-OMe] (H-Ile-Pro-OMe)
- PI uptake, GSDMD cleavage and LDH release in knockout cells (THP-1 cells): lack of PI uptake, GSDMD cleavage and LDH release
- additional pyroptosis in DPP8/9−/− THP-1 cells (THP-1 cells): did not induce any additional pyroptosis
- LDH release and GSDMD cleavage (THP-1 cells): induced the release of intracellular lactate dehydrogenase (LDH) and GSDMD cleavage
- pyroptosis at fivefold higher concentration (RAW264.7 cells): failed to trigger pyroptosis
- PI uptake, GSDMD cleavage and LDH release in knockout cells (MV4;11 cells [1]): lack of PI uptake, GSDMD cleavage and LDH release
- LDH release and GSDMD cleavage in PEPD−/− vs control cells (MV4;11 cells [1]): induced more LDH release and GSDMD cleavage
- LDH release and GSDMD cleavage (MV4;11 cells [1]): induced the release of intracellular lactate dehydrogenase (LDH) and GSDMD cleavage
- GSDMD cleavage in resting T cells (resting primary T cells): induced GSDMD cleavage
- effect of esterification on DPP9 inhibition (recombinant DPP9): did not impact DPP9 inhibition
- lytic cell death / cytotoxicity in MV4;11 cells (MV4;11 cells [2]): cytotoxic
- NLRP1 inflammasome activation (LDH release, IL-18 cleavage and release) (N/TERT-1 keratinocytes): did not induce NLRP1 inflammasome activation

- IC50 (recombinant DPP9): 10 to 15 µM
Structure (SMILES): CCC(C)C(N)C(=O)N1CCCC1C(=O)O (stereo not drawn) [Ile-Pro, reference compound] (H-Ile-Pro-OH; configuration not given here)
- lytic cell death / cytotoxicity in MV4;11 cells (MV4;11 cells [2]): did not induce lytic cell death

Structure (SMILES): COC(=O)[C@@H]1CCCN1C(=O)[C@@H](N)CC(C)C [LP-OMe] (H-Leu-Pro-OMe)
- pyroptosis in PEPD−/− knockout cells (MV4;11 cells [2]): induced pyroptosis
- activity in control cells (MV4;11 cells [2]): inactive in control cells

Structure (SMILES): COC(=O)[C@@H]1CCCN1C(=O)[C@@H](N)CCSC [MP-OMe] (H-Met-Pro-OMe)
- pyroptosis in PEPD−/− knockout cells (MV4;11 cells [2]): induced pyroptosis
- activity in control cells (MV4;11 cells [2]): inactive in control cells

Structure (SMILES): COC(=O)[C@@H]1CCCN1C(=O)[C@@H]1CCCN1 [PP-OMe] (H-Pro-Pro-OMe)
- pyroptosis in PEPD−/− knockout cells (MV4;11 cells [2]): induced pyroptosis
- activity in control cells (MV4;11 cells [2]): inactive in control cells

Structure (SMILES): COC(=O)[C@@H]1CCCN1C(=O)[C@@H](N)C(C)C [VP-OMe] (H-Val-Pro-OMe)
- PI uptake, GSDMD cleavage and LDH release in knockout cells (THP-1 cells): lack of PI uptake, GSDMD cleavage and LDH release
- additional pyroptosis in DPP8/9−/− THP-1 cells (THP-1 cells): did not induce any additional pyroptosis
- LDH release and GSDMD cleavage (THP-1 cells): induced the release of intracellular lactate dehydrogenase (LDH) and GSDMD cleavage
- pyroptosis at fivefold higher concentration (RAW264.7 cells): failed to trigger pyroptosis
- concentration inducing cell death [3]: < 5 mM
- PI uptake, GSDMD cleavage and LDH release in knockout cells (MV4;11 cells [1]): lack of PI uptake, GSDMD cleavage and LDH release
- LDH release and GSDMD cleavage in PEPD−/− vs control cells (MV4;11 cells [1]): induced more LDH release and GSDMD cleavage
- LDH release and GSDMD cleavage (MV4;11 cells [1]): induced the release of intracellular lactate dehydrogenase (LDH) and GSDMD cleavage
- GSDMD cleavage in resting T cells (resting primary T cells): induced GSDMD cleavage
- effect of esterification on DPP9 inhibition (recombinant DPP9): did not impact DPP9 inhibition
- lytic cell death / cytotoxicity in MV4;11 cells (MV4;11 cells [2]): cytotoxic
- NLRP1 inflammasome activation (LDH release, IL-18 cleavage and release) (N/TERT-1 keratinocytes): did not induce NLRP1 inflammasome activation

Structure (SMILES): CCO[C@@H]1OC(=O)C[C@@H]1NC(=O)[C@@H]1CCCN1C(=O)[C@@H](NC(=O)c1ccc(N)c(Cl)c1)C(C)(C)C [VX-765, reference compound]
- effect on CQ31-induced cell death (MV4;11 cells [1]): blocked CQ31-induced cell death
- effect on VP-OMe- and IP-OMe-induced LDH release and GSDMD cleavage (MV4;11 cells [1]): completely blocked

Structure (SMILES): CC(C)[C@H](N)C(=O)N1CCC[C@H]1C(=O)O [Val-Pro, reference compound] (H-Val-Pro-OH)
- disruption of NLRP1–DPP9 interaction (DPP9 elution) (NLRP1–DPP9 interaction): had no impact on the NLRP1 ternary complex
- IC50 (recombinant DPP9; read-out: IC50, DPP9 inhibition, Ala-Pro-aminomethylcoumarin (AP-AMC) substrate): 10 to 15 µM
- lytic cell death / cytotoxicity in MV4;11 cells (MV4;11 cells [2]): did not induce lytic cell death

Structure (SMILES): CC(C)[C@H](N)C(=O)N1CCC[C@H]1B(O)O [VbP, Val-boroPro, reference compound]
- additional pyroptosis in DPP8/9−/− THP-1 cells (THP-1 cells): did not induce any additional pyroptosis
- LDH release and GSDMD cleavage (THP-1 cells): induced the release of intracellular lactate dehydrogenase (LDH) and GSDMD cleavage
- ASC speck formation (human NLRP1 inflammasome): triggered the formation of ASC specks
- activation of mNLRP1B1 (LDH release, GSDMD cleavage) (RAW264.7 cells; VbP 2 μM): activated mouse NLRP1B allele 1
- LDH release and GSDMD cleavage (MV4;11 cells [1]): induced the release of intracellular lactate dehydrogenase (LDH) and GSDMD cleavage
- pyroptosis in resting primary T cells (resting primary T cells; 10 μM, 24 h): induced pyroptosis
- activation of mNLRP1B1 (LDH release) (J774.1 macrophages): activated mouse NLRP1B allele 1
- NLRP1 inflammasome activation (LDH release, IL-18 cleavage and release) (N/TERT-1 keratinocytes): induced LDH release as well as IL-18 cleavage and release

Structure (SMILES): CC(C)C[C@H](NC(=O)[C@H](Cc1ccccc1)NC(=O)c1cnccn1)B(O)O [bortezomib, reference compound]
- apoptosis (PARP cleavage) (MV4;11 cells [1]): caused considerable apoptosis
- effect on CQ31-induced cell death (MV4;11 cells [1]): blocked CQ31-induced cell death
- effect on VP-OMe- and IP-OMe-induced LDH release and GSDMD cleavage (MV4;11 cells [1]): completely blocked
